Results gathered from unrelated publications.
Compare with care: the assays were run in different laboratories.
TYK2: Non-receptor tyrosine-protein kinase TYK2 (TYK2, Homo sapiens, UniProt P29597)
TYK2 JH1: Non-receptor tyrosine-protein kinase TYK2, JH1 (TYK2, Homo sapiens, UniProt P29597)

Compound	target	read-out	mode	method	tested at	endpoint	result
CC(C)(C)c1nc2c(s1)c1nc(N)ncc1c1ccc(NS(=O)(=O)c3c(F)cccc3F)c(F)c12	TYK2	enzyme activity	inhibitor	radiometric	1 µM	remaining activity	92%
N[C@H]1CCN(c2nccc(-c3cnn4ncccc34)n2)C1	TYK2 JH1	cell-free assay			1 µM	remaining signal	76%
CS(=O)(=O)Nc1cccc(-c2csc(NC(=O)CSc3nc4nccnc4c(=O)n3CCc3ccccc3)n2)c1	TYK2	enzyme activity	inhibitor		10 µM	inhibition	-1%
Nc1ncnc2occ(-c3ccc(NC(=O)Nc4cc(C(F)(F)F)ccc4F)cc3)c12	TYK2 JH1	cell-free assay	inhibitor		20 µM	remaining signal	55%
O=C1NC(=O)c2cc(Nc3ccc(F)cc3)c(Nc3ccc(F)cc3)cc21	TYK2	cell-free assay			0.5 µM	remaining signal	80.6%
COc1cc(Cl)c(C(=O)N[C@@H](CN[C@H]2CC[C@@H](N)CC2)Cc2ccc(C#N)cc2)cc1-c1ccc(CN[C@H](C)c2ccc(C)cc2)o1	TYK2	enzyme activity	inhibitor		1 µM	remaining activity	105%
C[C@H]1CCN(c2nccc(-c3cnn4ncccc34)n2)C1	TYK2 JH1	cell-free assay			1 µM	remaining signal	63%
COCCOc1nc(-c2ccc(Cl)nc2)nc2c1CN(C(=O)c1ncn3ccccc13)CC2	TYK2 JH1	cell-free assay		competition with immobilised ligand	0.1 µM	remaining binding	100%
Cc1cc(NC(=O)c2cccc3cc(-c4cccc5[nH]nc(N)c45)ccc23)ccc1F	TYK2	enzyme activity	inhibitor		0.1 µM	activity vs control	94%
Cc1ccc(C(=O)NCc2ccsc2)cc1C#Cc1cn(C(C)C)c2ncnc(N)c12	TYK2	enzyme activity	inhibitor		1 µM	activity vs control	49%
O=C(N1CCS(=O)(=O)CC1)N1C[C@H](c2ccc(OC(F)(F)F)cc2)C[C@H](c2nc(C3CC3)no2)C1	TYK2 JH1	cell-free assay		competition with immobilised ligand	1 µM	remaining binding	53%
COc1cc2ncnc(Nc3ccc(Oc4ccccc4)c(C)c3C)c2cc1OC	TYK2	enzyme activity	inhibitor		1 µM	inhibition	-2%
CNC(=O)c1cc(Oc2ccc(NC(=O)Nc3ccc(Cl)c(C(F)(F)F)c3)cc2)ccn1	TYK2	cell-free assay			0.5 µM	remaining signal	98.9%
Cc1sc(C(=O)NC2COC2)cc1-n1cc(NC(=O)Nc2c(F)cccc2Cl)cn1	TYK2	enzyme activity	inhibitor		10 µM	remaining activity	114%
CC(C)(O)[C@H]1CC[C@H](Nc2ccc3ncc(-c4cccc(C(F)(F)F)c4)n3n2)CC1	TYK2	enzyme activity	inhibitor		1 µM	remaining activity	73.7%
C[C@@]1(Cc2ccc(C#N)cc2)C(=O)N(c2cc(Cl)cc(Cl)c2)c2ncc(C(=O)NC3(c4nc(C5CCC5)no4)CC3)n21	TYK2 JH1	cell-free assay		competition with immobilised ligand	1 µM	remaining binding	100%
N#CCCc1ccc2c(c1)-c1[nH]c3ccc([N+](=O)[O-])cc3c1CC(=O)N2	TYK2	cell-free assay			0.5 µM	remaining signal	48.1%
O=C(NCc1ncc(C(F)(F)F)cc1Cl)c1ccc2c(c1)C1(CCS(=O)(=O)CC1)[C@H](C1CC1)N2S(=O)(=O)c1ccc(F)cc1	Non-receptor tyrosine-protein kinase TYK2, JH2 (TYK2, Homo sapiens, UniProt P29597)	cell-free assay		competition with immobilised ligand	1 µM	remaining binding	79%
O=C(Nc1cnn(-c2csc(C(=O)NC3COC3)c2)c1)Nc1c(F)cccc1Cl	TYK2	enzyme activity	inhibitor		5 µM	remaining activity	89.3%
CCOCCn1cc(C(=O)Nc2ccc(-n3nc(-c4cccnc4)cc3C(F)(F)F)cn2)ccc1=O	TYK2 JH1	cell-free assay		competition with immobilised ligand	1 µM	remaining binding	100%
Cc1ccc(NC(=O)c2ccc(C)c(C(F)(F)F)c2)cc1C#Cc1nn(C2CCC(O)CC2)c2ncnc(N)c12 (centres unmarked)	TYK2	cell-free assay			10 µM	remaining signal	36%
CC1=C(C#N)[C@@H](c2ccc3[nH]nc(C)c3c2)C(C#N)=C(c2ccc(Cl)cc2)N1	TYK2 JH1	cell-free assay		competition with immobilised ligand	1 µM	remaining binding	73.1%
CCCS(=O)(=O)Nc1ccc(F)c(C(=O)c2c[nH]c3ncc(-c4ccc(Cl)cc4)cc23)c1F	TYK2	enzyme activity	inhibitor		1 µM	inhibition	< 10%
